Bioassay records as filed in PubChem BioAssay.
CHRM4 antagonist: antagonists of human muscarinic M4 receptor (CHRM4) | AID 624125 | inhibition, % at 3 µM | CHO-hM4 cells, ACh EC80, Fluo-8 calcium fluorescence | P08173 | hit rate 0.73% among 360,000;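 active = inhibition above its plate's cutoff, the mean inhibition of sample wells plus 3 SD, cut at about 27% in these data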;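 also: 0% = acetylcholine EC80 with DMSO and 100% = DMSO without agonist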
M4 PAM: CHRM4 positive allosteric modulation. CHO-K1 hM4/Gqi5, Fluo-8 calcium fluorescence, ACh EC20; 0% = ACh EC20, 100% = maximal ACh. P08173. activation, % at 3 µM. hit rate 0.4% among 360,000;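 active = activation above its plate's cutoff, the mean activation of sample wells plus 3 SD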
M5 PAM: positive allosteric modulators of human muscarinic M5 receptor. hit rate 0.3% among 360,000. P08912. activation, % at 3 µM. CHO-K1 hM5, Fluo-8 calcium, ACh EC20 PAM; 0% = ACh EC20, 100% = ACh EC100;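 active = activation above the run cutoff, the mean activation of all test compounds plus 3 SD, cut at about 18% in these data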
Target sequence (P08912 whole entry, looked up): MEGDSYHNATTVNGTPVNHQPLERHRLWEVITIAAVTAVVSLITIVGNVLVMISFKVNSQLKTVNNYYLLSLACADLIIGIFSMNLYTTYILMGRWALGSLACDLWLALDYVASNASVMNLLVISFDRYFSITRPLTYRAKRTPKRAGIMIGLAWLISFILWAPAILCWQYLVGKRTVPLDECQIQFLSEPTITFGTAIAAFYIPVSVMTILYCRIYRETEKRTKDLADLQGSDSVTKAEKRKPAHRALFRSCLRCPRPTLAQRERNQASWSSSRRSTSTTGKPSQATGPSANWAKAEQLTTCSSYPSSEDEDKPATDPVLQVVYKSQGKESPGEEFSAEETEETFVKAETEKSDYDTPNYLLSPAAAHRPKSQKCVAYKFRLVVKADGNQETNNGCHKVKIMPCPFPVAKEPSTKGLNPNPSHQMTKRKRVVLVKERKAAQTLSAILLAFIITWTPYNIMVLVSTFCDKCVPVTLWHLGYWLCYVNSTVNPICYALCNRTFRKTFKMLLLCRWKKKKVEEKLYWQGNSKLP
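System – CHO-K1 hM5 cells · Compound – 3 µM, single dose · Incubation – compound preincubation 140 s before EC20 acetylcholine addition · Technique – Fluo-8 calcium fluorescence · Measure – Max/basal fluorescence ratio as % of EC20–EC100 ACh window · Benchmarks – low control EC20 acetylcholine (0%), high control EC100 acetylcholine (100%) · Replication – singlicate, one well per test compound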
M5 antag: antagonists of human muscarinic M5 receptor (CHRM5) | P08912 | CHO-hM5 cells, Fluo-8 calcium fluorescence, ACh EC80 | inhibition, % at 3 µM | hit rate 0.59% among 360,000 | AID 624040;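 active = inhibition above a per-plate cutoff, the mean of that plate's test compounds plus 3 SD, cut at about 27% in these data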;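 also: 0% = acetylcholine EC80 with DMSO and 100% = DMSO without agonist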
M5 ag: CHRM5 agonism in calcium assay; AID 624037; activation, % at 3 µM; CHO-K1 hM5 cells, Fluo-8 calcium fluorescence; 0% DMSO wells, 100% maximal acetylcholine response; hit rate 0.19% among 360,000;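 active = activation above the run's mean over test compounds plus 3 SD, cut at about 23% in these data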;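 also: signal is peak over basal fluorescence ratio across the kinetic read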
M4 ag: agonists of human muscarinic M4 receptor (CHRM4) | P08173 | CHO-K1 hM4/Gqi5, Fluo-8 calcium fluorescence; vehicle 0%, full acetylcholine response 100% | activation, % at 3 µM | hit rate 0.14% among 360,000 | AID 624127;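 active = activation above the run mean over all test wells plus 3 SD, cut at about 32% in these data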;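 also: peak over basal fluorescence ratio per well then scaled between controls; 0% = DMSO wells and 100% = acetylcholine at EC100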
Numbers without * were called inactive. This is a sample that favours compounds with a hit; in the whole collection about 1.9% have one here.

SMILES | CHRM4 antagonist | M4 PAM | M5 PAM | M5 antag | M5 ag | M4 ag
Cc1cc(C(=O)NCCc2ccc(S(N)(=O)=O)cc2)no1 | 8.3 | -5.0 | 18.3* | 3.3 | 3.8 | 0.5
CCCCNc1c2c3c(cccc3n(C)c1=O)C(=O)c1ccccc1-2 | 76.6* | -39.4 | -17.5 | 71.4* | 140.2* | 175.9*
Cc1ccc(NC(=O)CCc2c(C)[nH]c(=O)c(C#N)c2C)cc1 | 7.0 | -4.4 | 0.1 | 2.8 | -3.2 | -0.4
CCCN1CCC(=O)N(CCSc2ccc(OC)cc2)CC1 | -13.8 | 0.3 | 18.6* | -9.8 | 2.7 | 5.4
CN(C)c1ccc(C(C#N)c2ccccc2)nn1 (stereo unspecified) | -0.8 | 4.5 | -5.4 | 9.7 | -3.8 | 0.7
COC(=O)c1ccccc1S(=O)(=O)N1CCC(C(=O)NCC2CCCO2)CC1 (stereo unspecified) | 2.9 | -1.9 | 8.5 | 3.2 | 1.8 | 0.7
CC1CCC2C(=O)N(c3ccc(NC4CCN(Cc5ccccc5)CC4)c([N+](=O)[O-])c3)C(=O)C2C1 (stereo unspecified) | 28.8* | -59.3 | -35.7 | 24.3 | -18.0 | 4.0
CCOC(=O)C1=C(C)OC(N)=C(C#N)C1c1cccc(C)c1 (stereo unspecified) | -0.3 | 0.6 | 15.3 | -6.0 | 2.3 | 0.8
Cc1occc1C(=O)N/N=C/C=C/c1ccc(N(C)C)cc1 | -3.2 | 2.4 | -0.9 | 12.6 | -4.5 | 0.6
COc1ccc2oc(C(=O)OCc3c(C)noc3C)c(C)c2c1 | -3.9 | 11.0 | -6.0 | 11.7 | -1.5 | 6.4
Cc1ccc([C@H]2N[C@]3(CCCN(Cc4ccc(Br)cc4)C3=O)[C@H]3C(=O)N(C)C(=O)[C@@H]23)cc1 | -33.8 | 3.9 | 2.2 | -10.5 | -1.5 | 2.1
Cc1cc(SCC(=O)N(C)CC(=O)Nc2ccc(F)cc2)nc2ccccc12 | -5.4 | 21.0* | 9.7 | -3.6 | 2.4 | 3.6
Cc1ccc(C(=O)NCCc2nnc3ccc(NCCCN4CCOCC4)nn23)cc1 | 5.0 | 2.5 | 1.8 | 8.8 | -5.8 | 0.6
CC(=O)Nc1cccc(NC(=O)Cc2cccs2)c1 | 8.8 | -6.7 | -6.8 | 11.2 | -0.3 | 0.3
Cc1cn([C@@H](CCCCNC(=O)OC(C)(C)C)C(=O)NCCCCCCCCCCC(=O)N2CCN(C(=O)OC(C)(C)C)CC2)nn1 | 40.1* | -16.5 | -40.0 | 19.2 | 0.0 | 28.2
CCN(CC)CCN1C(=O)c2ccccc2NC1c1ccccc1F (stereo unspecified) | 29.3* | -15.3 | -22.6 | 13.7 | -6.8 | 0.5
COc1ccc(NC(=O)Nc2cccs2)cc1Cl | 5.7 | -14.7 | -16.5 | 14.1 | 7.5 | 11.1
O=C(Nc1ccccc1)/C(=C/c1ccc(F)cc1)NC(=O)c1ccco1 | 4.1 | -3.3 | -2.0 | 8.1 | -2.0 | 2.2
Cc1ccc(-c2csc(N3CCN(CCCn4c(-c5ccncc5)nc5ccccc54)CC3)n2)cc1 | 12.3 | -5.8 | -24.2 | 17.6 | -5.6 | 6.3
Cc1cccc(C)c1NC(=O)COC(=O)c1cccc2c1C(=O)c1ccccc1C2=O | 4.7 | -6.2 | -8.7 | 0.8 | 0.9 | 3.2
O=C(NCC1CCCO1)c1ccccc1 (stereo unspecified) | 4.9 | 0.2 | 1.1 | -3.5 | -6.9 | 0.4
O=S(=O)(NC1CC1)c1ccc(Cl)cc1F | 6.2 | -0.6 | 1.6 | 15.8 | -2.3 | 1.1
Cc1ccc2oc(NC3=NC4(CCCC4)C4=C(CCCC4=O)N3)nc2c1 | 2.8 | 2.6 | -6.3 | 11.2 | 0.0 | 0.2
CCNC(=O)C1(C)CCN(C(=O)c2ccc(C)c(F)c2)C1 (stereo unspecified) | 3.0 | 5.7 | -2.8 | 10.1 | 1.1 | 0.6
COc1ccc(CNC(=O)C2CC(c3ccc(F)cc3)=NO2)cc1 (stereo unspecified) | -0.6 | 35.9* | -0.9 | -7.9 | -2.2 | 1.2
SMILES | CHRM4 antagonist | M4 PAM | M5 PAM | M5 antag | M5 ag | M4 ag
Cc1c(CCOC(=O)c2ccccc2)sc[n+]1CC(=O)c1ccc(Br)cc1 | 28.1* | -15.8 | -17.7 | 28.0* | -6.4 | 0.5
COc1ccc(Cc2c(-c3cccc(Cl)c3)nc3ccc(C)cn23)c(C)c1 | -5.2 | -0.8 | -6.6 | -2.0 | -4.6 | -1.2
O=C1CN(C(=O)c2ccc3nc(Cc4cccc(Cl)c4)oc3c2)CCN1 | -7.3 | 1.8 | 1.5 | 2.3 | 2.6 | 1.8
Cc1ccc(C(=O)OCC(=O)Nc2cccc(S(=O)(=O)N3CCCCC3)c2)s1 | 2.8 | -5.7 | -7.4 | 3.9 | 6.1 | 11.8
CC(=O)c1ccccc1OC(=O)c1ccco1 | -13.0 | 22.9* | 2.4 | 0.5 | -0.1 | 0.8
CCN(c1ccccc1)S(=O)(=O)c1cc(C(=O)O)ccc1C | -0.6 | 17.3* | 12.9 | -6.5 | -1.9 | -0.1
Cc1ccc(NN2C(=O)C=C(c3ccccc3)C2=O)cc1 | 35.3* | -15.7 | 9.1 | 13.7 | 14.6 | 4.7
COc1ccc(-c2nc(CS(=O)CC(=O)NCCCN3CCOCC3)c(C)o2)cc1OC (stereo unspecified) | 4.2 | -4.3 | -1.6 | 2.3 | -2.9 | 1.1
CCCN(CC(=O)Nc1ccc(F)c(F)c1F)C(=O)C1CC(=O)N(Cc2ccccc2)C1 (stereo unspecified) | -12.4 | 20.9* | 0.3 | 6.2 | -2.2 | 2.8
CC(NS(=O)(=O)c1ccc(F)cc1)C(c1cccs1)N1CCOCC1 (stereo unspecified) | 54.1* | -14.2 | -5.6 | -3.2 | -0.3 | 0.6
O=S(=O)(Nc1ccc(Cc2ccncc2)cc1)c1ccc(Cl)c(Cl)c1 | 33.7* | -32.8 | -20.9 | 7.2 | -7.2 | 8.2
CC(=O)c1ccc(S(=O)(=O)NCC(=O)N2CCN(C/C=C/c3ccccc3)CC2)cc1 | -12.3 | -2.2 | -1.7 | -5.1 | 1.1 | 4.9
O=C(NC1CCCN(c2ccc(C(F)(F)F)cn2)C1)c1ccnc(Cl)c1 (stereo unspecified) | 5.0 | 19.8* | 3.5 | -4.0 | -2.1 | 4.2
COc1ccccc1N1CCN(S(=O)(=O)c2ccc3c(c2)oc(=O)n3C)CC1 | 1.7 | 1.0 | -12.6 | 27.1* | -1.6 | 1.6
Cc1cc(-c2ccc(S(=O)(=O)N3CCN(C)CC3)s2)on1 | -1.9 | 6.0 | -12.8 | 35.3* | -8.2 | 1.2
Cc1nc(-c2ccc(S(=O)(=O)Nc3ccc(S(N)(=O)=O)cc3)cc2)co1 | -7.8 | 13.6* | 20.8* | -16.1 | -1.2 | 0.6
Cc1onc(-c2ccccc2)c1CNC(=O)Nc1ccc(C(F)(F)F)cc1 | 10.0 | -12.7 | -23.8 | 37.5* | 2.9 | 12.6
Cc1nn(-c2nc3ccccc3s2)c(C)c1Oc1ccccc1O | 32.3* | -30.4 | -7.8 | -0.2 | 3.3 | 37.5*
